Wnt bcat act: activates Wnt/beta-catenin signaling in a reporter cell assay; activator, plate reader; activation, % at 9.35 µM; hit rate 1.2% among 300,000; in the data active means activation above about 30%, passing the limit was not always enough
Casp6 inh: blocks human caspase-6 cleavage activity; purified caspase-6, Z-VEID-R110 cleavage fluorescence; inhibition, % at 12.5 µM; hit rate 0.53% among 350,000;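 active means mean inhibition across replicates at least about 35%, with every replicate also reaching that limit, limit read from the data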
NSD2 inh: NSD2 (human) methyltransferase inhibition; O96028; NSD2 peptide methylation, AlphaScreen, 120 min; inhibition, % at 12.5 µM; hit rate 0.54% among 310,000; in the data active means inhibition above about 50%
MITF TRPM1 HTS: increases MITF-driven TRPM1 promoter luciferase signal. SK-MEL-5 TRPM1-promoter luciferase, 24 h; % of positive control, neutral wells = 0. activation, % at 12.5 µM. hit rate 0.75% among 300,000. AID 588334;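 active means mean activation of at least 80% with every replicate also reaching 80%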
esBAF inh: blocks esBAF chromatin remodeling in mouse ES cells | reporter increase, % at 12.5 µM | AID 602393 | Bmi1-luciferase knock-in reporter, 24 h; 100% = twice the neutral-well signal | hit rate 2% among 350,000; in the data active means activation above about 40%;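 further: a rise in the Bmi1 reporter signal indicates esBAF inhibition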
Xi reactivation: X-chromosome reactivation activator; XiGFP mouse fibroblasts, % GFP-positive cells imaging, 3 d; cells co-treated with 5-aza-dC sensitizer; scaled so ellipticine positive control = 100%; hit rate 0.055% among 360,000; activation, % at 7.58 µM;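 active means mean normalized replicate activation at least 10% and every replicate at or above 10%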
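Schedule: 3 d treatment, 15 min room-temperature fixation; system: 68-5-11 XiGFP fibroblast line; buffer or medium: DMEM plus 5-aza-dC sensitizer; control set: ellipticine 6 µM positive control; compound: one concentration, pinned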
Hits are given with their value. Shown are actives, neighbours in structure and some others; about 3% of the full set was active somewhere.

CC(C)CNC(=O)COC(=O)c1c2c(nc3ccccc13)/C(=C\c1cccs1)CC2 was read as Wnt bcat act inactive, Casp6 inh inactive, NSD2 inh inactive, MITF TRPM1 HTS inactive, esBAF inh 55 and Xi reactivation inactive.
`COc1ccc2c3c(n(C)c2c1)[C@H](CO)N(S(C)(=O)=O)CC31CCN(C(=O)CN(C)C)CC1` gave Xi reactivation inactive.
Cc1ccc(NC(=O)c2ccc(F)cc2)nc1 was read as Wnt bcat act 51, Casp6 inh inactive, NSD2 inh inactive, MITF TRPM1 HTS inactive and Xi reactivation inactive.
For N/C(=N\OC(=O)C12CC3CC(CC(C3)C1)C2)c1ccccc1 the results were NSD2 inh inactive, MITF TRPM1 HTS inactive and esBAF inh inactive.
COc1ccc(C(=O)NCCc2c[nH]c3ccccc23)cc1 was read as Wnt bcat act inactive, Casp6 inh inactive, NSD2 inh inactive, esBAF inh 54.2 and Xi reactivation inactive.
`O=C(N/N=C/c1ccc([N+](=O)[O-])o1)c1ccccc1NS(=O)(=O)c1cccs1` gave Wnt bcat act inactive, Casp6 inh 40, MITF TRPM1 HTS inactive, esBAF inh inactive and Xi reactivation inactive.
For COc1cccc(NC(=O)c2ccccc2F)c1 the results were Wnt bcat act inconclusive, Casp6 inh inactive, MITF TRPM1 HTS 86.6, esBAF inh inactive and Xi reactivation inactive.
`CNC[C@@H]1Oc2ccc(N)cc2C(=O)N(C)C[C@H]1C` gave Xi reactivation inactive.
CCOC(=O)[C@@H]1[C@H]2COc3cc(OC)ccc3[C@H]2N2C(=O)N(c3cccc(F)c3)C(=O)[C@]12C was read as Wnt bcat act inactive, Casp6 inh 51.4, MITF TRPM1 HTS inactive, esBAF inh inactive and Xi reactivation inactive.
For Cc1cc(C)c(OCC(=O)OCC(=O)N2CCN(C(=O)c3ccco3)CC2)c(C)c1 the results were Wnt bcat act inactive, Casp6 inh inactive, NSD2 inh inactive, MITF TRPM1 HTS inactive, esBAF inh inactive and Xi reactivation inactive.
`O=C(C1CCCN1S(=O)(=O)c1ccc(Cl)s1)N1CCc2ccccc2C1` (centres undefined) gave NSD2 inh inactive.
Cc1ccc(-c2cc(N)n(-c3ccccc3)n2)cc1 was read as NSD2 inh inactive and MITF TRPM1 HTS 93.
For N#C[C@@H]1[C@H](c2ccc(C3=CCCCC3)cc2)[C@H](CO)N1S(=O)(=O)c1cccc(F)c1 the results were Casp6 inh inactive, esBAF inh inactive and Xi reactivation inactive.
Cc1ccc2c(COC(=O)c3ccccc3Br)cc(=O)oc2c1 was read as Wnt bcat act inactive, Casp6 inh inactive, NSD2 inh inactive, MITF TRPM1 HTS 118.0, esBAF inh 53.7 and Xi reactivation inactive.
CO[C@H](CN(C)C(=O)c1ccccc1F)[C@@H](C)CN([C@H](C)CO)S(=O)(=O)c1ccc(C)cc1 was read as Casp6 inh inactive, esBAF inh inactive and Xi reactivation inactive.
For C=CCc1cccc(/C=N/NC(=O)c2ccccc2Br)c1O the results were Wnt bcat act inactive, Casp6 inh inactive, NSD2 inh inactive, MITF TRPM1 HTS inactive and Xi reactivation inactive.
Screening CN1c2ccc(-c3ccccc3)cc2[C@H]2[C@H](CCN2S(=O)(=O)c2ccccc2F)[C@@H]1CO returned Casp6 inh inactive, esBAF inh inactive and Xi reactivation inactive.
`Clc1ccc2oc(-c3ccccc3)cc(=NCCCN3CCOCC3)c2c1` gave Wnt bcat act 57.4, Casp6 inh inactive, NSD2 inh inactive, MITF TRPM1 HTS 103.2 and Xi reactivation inactive.
CCOc1ccccc1C(=O)N[C@H](C(=O)OCc1csc(CC(=O)Nc2ccc(C)cc2)n1)C(C)C was read as Wnt bcat act inactive, Casp6 inh inactive, NSD2 inh inactive, MITF TRPM1 HTS inactive and Xi reactivation inactive.
For CCc1ccc(NC(=O)C(C)Sc2nc(-c3ccco3)c(C#N)c(=O)[nH]2)cc1 (centres undefined) the results were Wnt bcat act inactive, Casp6 inh 46.0, NSD2 inh inactive, MITF TRPM1 HTS inactive, esBAF inh inactive and Xi reactivation inactive.
C[C@H](CO)N1C[C@H](C)[C@H](CN(C)S(=O)(=O)c2cccs2)OCCCC[C@H](C)Oc2ccc(NC(=O)NC3CCCCC3)cc2C1=O was read as esBAF inh inactive and Xi reactivation inactive.
For Cc1cc(N2C(=O)C=CC2=O)c([N+](=O)[O-])cc1C the results were MITF TRPM1 HTS inactive and esBAF inh inactive.
`COc1cc2ccccc2cc1C(=O)Nc1ccc(O)cc1` gave Wnt bcat act 52.7, Casp6 inh inactive, NSD2 inh inactive, esBAF inh inconclusive and Xi reactivation inactive.
For Cc1cc(NC(=O)OC2CCCCC2)ccc1[N+](=O)[O-] the results were Wnt bcat act inactive, Casp6 inh inactive, NSD2 inh inactive, MITF TRPM1 HTS 120.1, esBAF inh 67.2 and Xi reactivation inactive.
`COc1c(C)cccc1C(=O)Nc1ccc(N2CCOCC2)c(Cl)c1` gave NSD2 inh inactive, MITF TRPM1 HTS 89 and esBAF inh 59.
CN(CCC#N)C(=O)c1cc2c(s1)-c1ccccc1SC2 was read as Wnt bcat act inactive, Casp6 inh inactive, NSD2 inh inactive, MITF TRPM1 HTS 86, esBAF inh 53 and Xi reactivation inactive.
For CCOC(=O)C(C)N1C(=O)S/C(=C/c2cc(C)n(-c3ccncc3)c2C)C1=O (centres undefined) the results were Wnt bcat act inactive, Casp6 inh inactive, NSD2 inh inactive, MITF TRPM1 HTS inactive, esBAF inh inactive and Xi reactivation inactive.
`O=c1ncn(-c2cccc(Cl)c2)c2ccccc12` gave Wnt bcat act 43.6, Casp6 inh inactive, NSD2 inh inactive, MITF TRPM1 HTS inactive and Xi reactivation inactive.
`COc1cc(/C=C/c2ccc3c(Br)cc(Br)c(O)c3n2)ccc1O` gave Wnt bcat act inactive, Casp6 inh inactive, NSD2 inh inactive, MITF TRPM1 HTS inactive, esBAF inh inactive and Xi reactivation inactive.
For COc1ccc(-c2cc3c(=O)n(CC(=O)NCCCN4CCN(Cc5ccccc5)CC4)ncn3n2)cc1 the results were Wnt bcat act inactive, Casp6 inh 40, NSD2 inh inactive, MITF TRPM1 HTS inactive, esBAF inh inactive and Xi reactivation inactive.
`O=C(NCCCc1ccccc1)c1cccc(NC(=O)c2ccccc2)c1` gave Wnt bcat act inactive, MITF TRPM1 HTS inactive, esBAF inh inactive and Xi reactivation inactive.
For C[C@@H]1CN([C@H](C)CO)C(=O)c2cc(NC(=O)Cc3ccccc3)ccc2O[C@@H](C)CCCCO[C@H]1CN(C)Cc1ccc(C(F)(F)F)cc1 the results were esBAF inh inactive and Xi reactivation inactive.
Screening C=C(C)CSc1nncn1/N=C/c1ccc(OC)cc1 returned NSD2 inh inactive, MITF TRPM1 HTS 98 and esBAF inh 50.
For CCCC(=O)Nc1ccc2c(c1)OC[C@@H](C)N(Cc1ccc(F)cc1)C[C@@H](C)[C@@H](OC)CN(C)C2=O the results were esBAF inh inactive and Xi reactivation inactive.
For O=c1oc(CCCO)cc2ccc(Br)cc12 the results were Wnt bcat act inactive, Casp6 inh inactive, MITF TRPM1 HTS inactive, esBAF inh inactive and Xi reactivation inactive.
For O=C(Nc1ccccc1)N1CCc2ccccc2C1 the results were Wnt bcat act 54, MITF TRPM1 HTS inactive and esBAF inh 44.

Screening data as filed in PubChem.
